In article PMC6210076 (ACS Omega, 2018):
Several values for one entry are separate records, joined by “and”; a condition that tells them apart may be missing. Identical values can stand only once.

Target: T1, HPA (Helix pomatia, UniProt Q2F1K8)
T1 sequence (Q2F1K8 20-121): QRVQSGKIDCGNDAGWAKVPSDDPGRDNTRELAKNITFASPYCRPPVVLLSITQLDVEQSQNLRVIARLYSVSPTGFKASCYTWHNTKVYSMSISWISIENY
Assay: Fluorescent microarray competition: Alexa Fluor 647-labeled HPA
Format: biochemical
Conditions: IC50,microarray (μM); SEM
Procedure, shortened: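 Glycoconjugates spotted in triplicate on NHS-coated glass slides from PBS pH 8.5 with 5% glycerol. Slides held 17−20 h at 70% humidity, then blocked 1 h at 37 °C in ethanolamine/boric acid/Tween 20 buffer pH 8.5. Probing in 16-well masks under slow agitation, then Tween-PBS washes. Scanned at 635 nm excitation. Mean fluorescence fitted against log competitor concentration.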

IC50: 180 µM and 301 µM and 687 µM and 449 µM
SMILES: CC(=O)N[C@H]1C(O)O[C@H](CO)[C@H](O)[C@@H]1O (stereo partly drawn) [GalNAc, N-acetyl-D-galactosamine]
